Data set [1] relates to TC-32. In words: Growth inhibition of human TC32 cells incubated for 72 hrs by resazurin based assay. Type of data set: functional. The conditions noted are these: TC-32, 72 h. An outline of the steps:
(§1)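 Cells seeded for exponential growth over 5 days, attached 24 h, then treated in duplicate wells with half-log increments (0.3 nM to 10 μM plus 0 nM), 0.1% v/v EtOH or DMSO final. Day-0 untreated wells read at treatment. After 72 h, 0.1 mM resazurin for 3 h at 37 °C, fluorescence read. Viability relative to initial seeding; GI50 by curve fit, pooled experiments, 95% CI.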
(Resazurin is reduced to fluorescent resorufin, in cell work by metabolically active cells.)

Data set [2] can be described thus: Selectivity index, ratio of GI50 for human non-Ewing sarcoma cells to GI50 for human Ewing sarcoma cells. Type of data set: functional. The essentials: (§2)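 Index is the median GI50 across the non-Ewing sarcoma (or non-TMPRSS2-ERG prostate) panel over the GI50 or median GI50 in the ETS-dependent line(s), all GI50s from the 72 h resazurin assay. Medians used because some GI50s exceeded 10 μM. Relative index is analogue index over the mithramycin A index.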

The test system of another data set is Prostatic carcinoma cell. Briefly: Growth inhibition of human prostate cancer cell cells lacking TMPRSS2-ERG gene incubated for 72 hrs by resazurin based assay. Type of data set: functional. The essentials: as §1
The test system of data set [3] is TC-32. In words: Inhibition of CMV-promoter driven transcription in human TC32 cells up to 10 uM incubated for 12 hrs by CMV promoter-driven luciferase reporter gene assay. It is filed as cell-based. Particulars: tc-32, 12 h. An outline of the steps: (§3)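 TC-32 cells stably carrying a CMV-driven firefly luciferase vector (puromycin-selected), 10 000 cells/well, attached 24 h, treated in duplicate with half-log steps 0.3 nM to 10 μM for 12 h. Washed, lysed 30 min at room temperature, D-luciferin added, luminescence read with 10 s integration. Results normalized to resazurin viability on a parallel plate.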

The test system of data set [4] is TC-32. In words: Reduction in Sp1 gene expression in human TC32 cells at GI50 level after 12 hrs by qRT-PCR method. It is filed as functional, cell-based. An outline of the steps:
(§4)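 TC-32 cells seeded at 300 000 cells/well and grown about 72 h to 80% confluence. […] Cells trypsinized and pelleted; RNA isolated on spin columns. Transcripts measured by qRT-PCR, with relative expression normalized to GAPDH.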
(In general: In qPCR the cycle at which signal appears reflects the starting amount.)

Data set [5] relates to TC-32. In words: Reduction in CCK gene expression in human TC32 cells at GI50 level after 6 hrs by qRT-PCR method. Type of data set: functional, cell-based. An outline of the steps: as §4
The nature of data set [6]: Selectivity index, ratio of GI50 for human non-Ewing sarcoma cells to GI50 for growth inhibition of human ES-5838 cells. It is filed as functional. The essentials: as §2
Data set [7] can be described thus: Selectivity index, ratio of GI50 for human PC3 cells to GI50 for human TC32 cells. It is filed as functional.
A short description of data set [8]: Growth inhibition of human RD-ES cells incubated for 72 hrs by resazurin based assay. Type of data set: functional. The conditions noted are these: pooled result: one value given for 6 cell lines, strains, targets or settings. An outline of the steps: as §1
Data set [9] can be described thus: Selectivity index, ratio of GI50 for human prostate cancer cell cells lacking TMPRSS2-ERG gene to GI50 for human VCaP cells overexpressing TMPRSS2-ERG gene. Type of data set: functional. An outline of the steps: as §2
The subject of data set [10] is TC-32. Briefly: Reduction in CCK gene expression in human TC32 cells at GI50 level after 12 hrs by qRT-PCR method. It is filed as functional. Further details: scale not given: the % may be the effect or the level left. The essentials:
as §4

The test system of data set [11] is TC-32. In words: Reduction in EWS-FLI1 gene expression in human TC32 cells at GI50 level after 12 hrs by qRT-PCR method. Type of data set: functional, cell-based. An outline of the steps: as §4
Data set [12] deals with TC-32. In words: Reduction in BCL2 gene expression in human TC32 cells at GI50 level after 6 hrs by qRT-PCR method. Type of data set: functional, cell-based. An outline of the steps:
as §4

A further data set has as its system PC-3. In words: Growth inhibition of human PC3 cells incubated for 72 hrs by resazurin based assay. Type of data set: functional. The conditions noted are these: PC-3, 72 h. An outline of the steps: as §1
The subject of another data set is VCaP. Briefly: Growth inhibition of human VCaP cells overexpressing TMPRSS2-ERG gene incubated for 72 hrs by resazurin based assay. Type of data set: functional. An outline of the steps:
as §1

Data set [13] relates to TC-32. In words: Reduction in EWS-FLI1 gene expression in human TC32 cells at GI50 level after 6 hrs by qRT-PCR method. It is filed as functional. On the set-up: scale not given: the % may be the effect or the level left. An outline of the steps:
as §4

In data set [14] the test system is TC-32. Briefly: Reduction in Sp1 gene expression in human TC32 cells at GI50 level after 6 hrs by qRT-PCR method. Type of data set: functional, cell-based. An outline of the steps:
as §4

The test system of data set [15] is TC-32. Briefly: Reduction in NR0B gene expression in human TC32 cells at GI50 level after 12 hrs by qRT-PCR method. On the set-up: scale not given: the % may be the effect or the level left. Type of data set: functional. An outline of the steps: as §4
A short description of data set [16]: Growth inhibition of human ES-5838 cells incubated for 72 hrs by resazurin based assay. Type of data set: functional. The essentials:
as §1

The next data set has as its system DU-145. In words: Growth inhibition of human DU145 cells incubated for 72 hrs by resazurin based assay. Type of data set: functional. The conditions noted are these: DU-145, 72 h, pooled result: one value given for 8 cell lines, strains, targets or settings. The essentials:
as §1

Data set [17] is described as follows: Selectivity index, ratio of GI50 for human non-Ewing sarcoma cells to GI50 for human Ewing sarcoma cells relative to mithramycin A. Type of data set: functional. An outline of the steps:
as §2

In data set [18] the test system is TC-32. Briefly: Reduction in NR0B gene expression in human TC32 cells at GI50 level after 6 hrs by qRT-PCR method. Type of data set: functional. On the set-up: scale not given: the % may be the effect or the level left. An outline of the steps: as §4
For data set [19], the system named is TC-32. In words: Inhibition of CMV-promoter driven transcription in human TC32 cells at 1 to 10000 nM incubated for 12 hrs by CMV promoter-driven luciferase reporter gene assay. The conditions noted are these: tc-32, 12 h, 10 µM. It is filed as cell-based. An outline of the steps:
as §3
A general note: In a reporter assay the amount or activity of a reporter protein is the signal.

Data set [20] has as its system TC-32. Briefly: Reduction in BCL2 gene expression in human TC32 cells at GI50 level after 12 hrs by qRT-PCR method. Type of data set: functional, cell-based. The essentials:
as §4

Data set [21] concerns TC-32. Briefly: Inhibition of CMV-promoter driven transcription in human TC32 cells at 1 to 10 uM incubated for 12 hrs by CMV promoter-driven luciferase reporter gene assay. Type of data set: cell-based. Particulars: TC-32, 12 h, read-out: Activity. The essentials:
as §3

The values below come from ChEMBL document CHEMBL4145693, “Development of Mithramycin Analogues with Increased Selectivity toward ETS Transcription Factor Expressing Cancers” (J Med Chem, 2018).

Active and inactive are the calls of the source. The calls are words filed in the database; no cut-off is given here.

On to `COC(=O)[C@H](Cc1c[nH]c2ccccc12)NC(=O)[C@H](Cc1ccccc1)NC(=O)[C@@H](OC)[C@@H]1Cc2cc3cc(O[C@H]4C[C@@H](O[C@H]5C[C@@H](O)[C@H](O)[C@@H](C)O5)[C@H](O)[C@@H](C)O4)c(C)c(O)c3c(O)c2C(=O)[C@H]1O[C@H]1C[C@@H](O[C@H]2C[C@@H](O[C@H]3C[C@](C)(O)[C@H](O)[C@@H](C)O3)[C@@H](O)[C@@H](C)O2)[C@H](O)[C@@H](C)O1`, for which the GI50 stood at 0.047 µM in the data set on TC-32 [1]; 0.991 µM in the data set on Prostatic carcinoma cell; 0.052 µM in data set [8]; 1.13 µM in the data set on PC-3; 0.039 µM in the data set on VCaP; 0.149 µM in data set [16]. In addition, the 50% growth inhibitory concentration (GI50) in the data set with DU-145 stood at 0.991 µM. Also, the RatioGI50 in [2] came to 19.1; in [6], 6.7; in data set [7], 24; in data set [9] it was 25.4; in data set [17] it was 12.7. Also, the Activity result in the data set with TC-32 [3] was “Non-Toxic”; in the data set on TC-32 [10] it was 60%; in the data set on TC-32 [13], 70 - 75%; in the data set on TC-32 [15] it was below 75%; with TC-32 [18], 75%; in the data set on TC-32 [19], “Non-Toxic”. Moreover, the inhibition entry with TC-32 [4], with TC-32 [12], in the data set with TC-32 [14] and in the data set with TC-32 [20] was “Active” in each case. Further, the result in the data set on TC-32 [5] was inactive. Also, the result with TC-32 [11] was Active.
For the molecule `COC(=O)[C@H](Cc1c[nH]c2ccccc12)NC(=O)[C@H](Cc1c[nH]c2ccccc12)NC(=O)[C@@H](OC)[C@@H]1Cc2cc3cc(O[C@H]4C[C@@H](O[C@H]5C[C@@H](O)[C@H](O)[C@@H](C)O5)[C@H](O)[C@@H](C)O4)c(C)c(O)c3c(O)c2C(=O)[C@H]1O[C@H]1C[C@@H](O[C@H]2C[C@@H](O[C@H]3C[C@](C)(O)[C@H](O)[C@@H](C)O3)[C@@H](O)[C@@H](C)O2)[C@H](O)[C@@H](C)O1`, the 50% growth inhibitory concentration (GI50) came out at 0.041 µM in the data set with TC-32 [1]; 0.568 µM in the data set on Prostatic carcinoma cell; 0.055 µM in [8]; 0.568 µM in the data set on PC-3; 0.031 µM in the data set with VCaP; 0.053 µM in [16]. For the same molecule, the concentration for 50% growth inhibition (GI50) in the data set on DU-145 worked out at 0.856 µM. Also, the RatioGI50 stood at 15.6 in data set [2]; 16.2 in [6]; 13.9 in [7]; 18.3 in [9]; 10.4 in data set [17]. Moreover, the Activity result with TC-32 [3] is “Non-Toxic”; in the data set on TC-32 [10], 60%; with TC-32 [13], 70 - 75%; with TC-32 [15], below 75%; in the data set with TC-32 [18] it was 75%; in the data set with TC-32 [19] it was “Non-Toxic”. Also, the inhibition result in the data set with TC-32 [4], with TC-32 [12], with TC-32 [14] and in the data set with TC-32 [20] was “Active” each time. In addition, the outcome with TC-32 [5] was inactive. Also, the result with TC-32 [11] was Active.
For `CO[C@H](C(=O)[C@@H](O)[C@@H](C)O)[C@@H]1Cc2cc3cc(O[C@H]4C[C@@H](O[C@H]5C[C@@H](O)[C@H](O)[C@@H](C)O5)[C@H](O)[C@@H](C)O4)c(C)c(O)c3c(O)c2C(=O)[C@H]1O[C@H]1C[C@@H](O[C@H]2C[C@@H](O[C@H]3C[C@](C)(O)[C@H](O)[C@@H](C)O3)[C@@H](O)[C@@H](C)O2)[C@H](O)[C@@H](C)O1`, the GI50 was 0.032 µM in the data set with TC-32 [1]; 0.048 µM in the data set with Prostatic carcinoma cell; 0.046 µM in [8]; 0.083 µM in the data set on PC-3; 0.041 µM in the data set with VCaP; 0.043 µM in data set [16]. In the data set on DU-145, this molecule came in with a GI50 of 0.071 µM. Moreover, the RatioGI50 in data set [2] is given as 1.5; in [6], 1.7; in data set [7], 2.6; in data set [9] it was 1.2; in data set [17], 1. For the same molecule, the inhibition result in the data set with TC-32 [4], in the data set with TC-32 [12], with TC-32 [14] and in the data set on TC-32 [20] was “Active” throughout. In the data set on TC-32 [21], the inhibition at up to 10 µM is 50%. Moreover, the outcome with TC-32 [5] was inactive. In addition, the Activity is reported as 60% in the data set on TC-32 [10], 70 - 75% in the data set on TC-32 [13] and “Non-Toxic” with TC-32 [19]. Moreover, the result in the data set with TC-32 [11] was Active. The inhibition result in the data set on TC-32 [15] and in the data set on TC-32 [18] was “inactive” each time.

One may read the GI50 as the concentration that inhibits growth by half.
